The results in this text go back to ChEMBL document CHEMBL2150950, “Effect of 4-aryl-2-methyl-5-nitro-1,4-dihydropyridine-3-carboxylates on the guinea pig papillary muscle and isolated human vena saphena magna that is used for coronary artery bypass grafting” (2011).

Active and inactive are the calls of the source. The rule behind the calls is not given here.

Experiment [1] is described as follows: Ionotropic effect in guinea pig right ventricle papillary muscles assessed as contraction force at 10^-5 M by force transduction assay relative to untreated control (reference value: 100%). The format is functional, Cavia porcellus, Papillary muscle.
Experiment [2] is described as follows: Ionotropic effect in guinea pig ventricle papillary muscles assessed as lengthening of 50% repolarized cardiac action potential duration time at 10^-4 M by microelectrode technique relative to untreated control (reference value: 132 to 176 APD50 ms). Format: functional, Cavia porcellus, Papillary muscle.
Experiment [3] in a line: Ionotropic effect in guinea pig ventricle papillary muscles assessed as lengthening of 25% repolarized cardiac action potential duration time at 10^-4 M by microelectrode technique relative to untreated control (reference value: 84 to 104 APD25 ms). Format: functional, Cavia porcellus, Papillary muscle.
Experiment [4] can be described thus: Ionotropic effect in guinea pig ventricle papillary muscles assessed as lengthening of 25% repolarized cardiac action potential duration time at 10^-7 M by microelectrode technique relative to untreated control (reference value: 84 to 104 APD25 ms). Format: functional, Cavia porcellus, Papillary muscle.
Experiment [5] is described as follows: Ionotropic effect in guinea pig ventricle papillary muscles assessed as lengthening of […] cardiac action potential duration time at 10^-5 M by microelectrode technique relative to untreated control (reference value: 37 to 47 […] ms). The format is functional, Cavia porcellus, Papillary muscle.
The nature of experiment [6]: Ionotropic effect in guinea pig ventricle papillary muscles assessed as lengthening of 90% repolarized cardiac action potential duration time at 10^-7 M by microelectrode technique relative to untreated control (reference value: 132 to 176 APD50 ms). Format: functional, Cavia porcellus, Papillary muscle.
Experiment [7] can be described thus: Ionotropic effect in guinea pig right ventricle papillary muscles assessed as contraction force at 10^-7 M by force transduction assay relative to untreated control (reference value: 100%). Format: functional, Cavia porcellus, Papillary muscle.
Experiment [8] is described as follows: Ionotropic effect in guinea pig ventricle papillary muscles assessed as lengthening of 90% repolarized cardiac action potential duration time at 10^-5 M by microelectrode technique relative to untreated control (reference value: 132 to 176 APD50 ms). The format is functional, Cavia porcellus, Papillary muscle.
The nature of experiment [9]: Vasodilatory activity in human vena saphena magna assessed as relaxation of phenylephrine-induced smooth muscle contraction at 10^-7 to 10^-4 M. Format: functional. An outline of the steps:
(§1)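 Saphenous vein rings came from 37 CABG patients. They were bathed in Tyrode's solution (mM: NaCl 137, KCl 5.4, CaCl2 1.8, MgCl2 0.9, Tris HCl 10, glucose 5; pH 7.4), equilibrated 45–60 min and washed every 15 min. Rings were precontracted with 10^-4 M phenylephrine, then given cumulative test agent at 10^-7 to 10^-4 M. Isometric relaxation was recorded, as means ± SE.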

Experiment [10] is described as follows: Vasodilatory activity in human vena saphena magna assessed as reduction in phenylephrine-induced smooth muscle contraction at 100 uM relative to baseline contraction. Format: functional. Set-up: scale not given: the % may be the effect or the level left. A digest of the protocol: as §1
The nature of experiment [11]: Ionotropic effect in guinea pig ventricle papillary muscles assessed as lengthening of 50% repolarized cardiac action potential duration time at 10^-5 M by microelectrode technique relative to untreated control (reference value: 132 to 176 APD50 ms). The format is functional, Cavia porcellus, Papillary muscle.
Experiment [12] can be described thus: Ionotropic effect in guinea pig ventricle papillary muscles assessed as lengthening of 10% repolarized cardiac action potential duration time at 10^-6 M by microelectrode technique relative to untreated control (reference value: 37 to 47 APD10 ms). Format: functional, Cavia porcellus, Papillary muscle.
The nature of experiment [13]: Ionotropic effect in guinea pig ventricle papillary muscles assessed as lengthening of 90% repolarized cardiac action potential duration time at 10^-6 M by microelectrode technique relative to untreated control (reference value: 132 to 176 APD50 ms). Format: functional, Cavia porcellus, Papillary muscle.
Experiment [14] is described as follows: Ionotropic effect in guinea pig ventricle papillary muscles assessed as lengthening of 90% repolarized cardiac action potential duration time at 10^-4 M by microelectrode technique relative to untreated control (reference value: 132 to 176 APD50 ms). Format: functional, Cavia porcellus, Papillary muscle.
Experiment [15] can be described thus: Ionotropic effect in guinea pig ventricle papillary muscles assessed as lengthening of 50% repolarized cardiac action potential duration time at 10^-6 M by microelectrode technique relative to untreated control (reference value: 132 to 176 APD50 ms). Format: functional, Cavia porcellus, Papillary muscle.
Experiment [16] in a line: Ionotropic effect in guinea pig right ventricle papillary muscles assessed as contraction force at 10^-6 M by force transduction assay relative to untreated control (reference value: 100%). The format is functional, Cavia porcellus, Papillary muscle.
Experiment [17] can be described thus: Ionotropic effect in guinea pig ventricle papillary muscles assessed as lengthening of 10% repolarized cardiac action potential duration time at 10^-4 M by microelectrode technique relative to untreated control (reference value: 37 to 47 APD10 ms). The format is functional, Cavia porcellus, Papillary muscle.
Experiment [18] in a line: Ionotropic effect in guinea pig ventricle papillary muscles assessed as lengthening of 25% repolarized cardiac action potential duration time at 10^-5 M by microelectrode technique relative to untreated control (reference value: 84 to 104 APD25 ms). Format: functional, Cavia porcellus, Papillary muscle.
A short description of experiment [19]: Ionotropic effect in guinea pig ventricle papillary muscles assessed as lengthening of 10% repolarized cardiac action potential duration time at 10^-7 M by microelectrode technique relative to untreated control (reference value: 37 to 47 APD10 ms). Format: functional, Cavia porcellus, Papillary muscle.
Experiment [20] is described as follows: Ionotropic effect in guinea pig ventricle papillary muscles assessed as lengthening of 50% repolarized cardiac action potential duration time at 10^-7 M by microelectrode technique relative to untreated control (reference value: 132 to 176 APD50 ms). Format: functional, Cavia porcellus, Papillary muscle.
A short description of experiment [21]: Vasodilatory activity in human vena saphena magna assessed as reduction in phenylephrine-induced smooth muscle contraction at 0.1 uM. The format is functional. Set-up: scale not given: the % may be the effect or the level left. A digest of the protocol:
as §1

Experiment [22] is described as follows: Ionotropic effect in guinea pig right ventricle papillary muscles assessed as contraction force at 10^-4 M by force transduction assay relative to untreated control (reference value: 100%). The format is functional, Cavia porcellus, Papillary muscle.
Experiment [23] is described as follows: Ionotropic effect in guinea pig ventricle papillary muscles assessed as lengthening of 25% repolarized cardiac action potential duration time at 10^-6 M by microelectrode technique relative to untreated control (reference value: 84 to 104 APD25 ms). The format is functional, Cavia porcellus, Papillary muscle.

Take `COC(=O)C1=C(C)NC(C)=C([N+](=O)[O-])C1c1ccccc1C(F)(F)F` (stereo unspecified): the Activity in [1] came to 175%; in experiment [7], 123%; in experiment [10], 19%; in experiment [16], 155%; in [21], 50%; in [22], 176%. The Time in experiment [2] is 133.8 ms; in experiment [3] it was 89 ms; in [4], 92.7 ms; in experiment [5] it was 41 ms; in [6] it was 220 ms; in experiment [8] it was 217 ms. Also, the Time was 129 ms in experiment [11]; 42 ms in [12]; 218.2 ms in experiment [13]; 223.5 ms in [14]; 133.8 ms in [15]; 42.7 ms in [17]. For the same compound, the Time in experiment [18] stood at 85.1 ms; in experiment [19], 44.5 ms; in experiment [20], 135.6 ms; in experiment [23] it was 91 ms. The result in [9] was Active.

Take `CCOC(=O)C1=C(C)NC2=C(C(=O)OC2)C1c1ccccc1OC(F)F` (stereo unspecified): in experiment [9], the result was Active. The figures for the Activity in experiment [10] and in [21] were 19% and 50%, respectively.

On to `COC(=O)C1=C(C)NC=C([N+](=O)[O-])C1c1ccccc1C(F)(F)F` (stereo unspecified), for which the Activity is listed as 103% in experiment [1], 101% in experiment [7], 98.5% in experiment [16] and 97.8% in experiment [22]. The Time in [2] is reported as 156.5 ms; in experiment [3] it was 111.3 ms; in [4] it was 92.5 ms; in [5], 44.7 ms; in experiment [6], 171.5 ms; in [8] it was 175.5 ms. In addition, the Time in experiment [11] is given as 149.8 ms; in experiment [12], 38.5 ms; in [13], 172 ms; in [14] it was 184 ms; in experiment [15], 140.5 ms; in [17], 47 ms. Also, the Time in experiment [18] is listed as 103.2 ms; in experiment [19], 40 ms; in experiment [20], 138 ms; in experiment [23], 91.4 ms.

With `COC(=O)C1=C(C)NC(C)=C([N+](=O)[O-])C1c1ccccc1OC(F)F` (stereo unspecified), the Activity in [1] is listed as 108.3%; in experiment [7], 114.4%; in [16], 112.6%; in experiment [22], 111%. Further, the Time in [2] is given as 148.5 ms; in experiment [3] it was 109.2 ms; in experiment [4] it was 101.7 ms; in experiment [5], 55.3 ms; in [6], 178.3 ms; in experiment [8], 175 ms. The Time was 147 ms in experiment [11]; 54.5 ms in experiment [12]; 178.3 ms in [13]; 176.7 ms in experiment [14]; 149 ms in experiment [15]; 53.8 ms in experiment [17]. The Time in experiment [18] is 110.8 ms; in experiment [19] it was 51.3 ms; in [20], 144.8 ms; in experiment [23], 110.3 ms.

With `CCCOCCOC(=O)C1=C(C)NC=C([N+](=O)[O-])C1c1ccc(C(F)(F)F)cc1` (stereo unspecified), the Activity in experiment [1] amounted to 81%; in experiment [7], 89.5%; in [16], 83.7%; in [22], 73%. In addition, the Time in experiment [2] worked out at 158.7 ms; in [3] it was 101 ms; in experiment [4] it was 91 ms; in experiment [5], 37.5 ms; in experiment [6] it was 166.7 ms; in [8], 188 ms. Moreover, the Time in experiment [11] is 161.2 ms; in experiment [12], 36 ms; in experiment [13], 180 ms; in experiment [14], 189.6 ms; in [15], 149.6 ms; in experiment [17] it was 38.2 ms. Also, the Time in experiment [18] was found to be 103.3 ms; in experiment [19], 35 ms; in [20], 136.6 ms; in experiment [23], 96 ms.

Regarding `COC(=O)C1=C(C)NC=C([N+](=O)[O-])C1c1ccccc1OC(F)F` (stereo unspecified), the Activity in [1] turned out to be 90.3%; in experiment [7] it was 78.85%; in experiment [16] it was 73.5%; in [22], 92.8%. The Time was found to be 178 ms in experiment [2]; 112.6 ms in experiment [3]; 90.6 ms in experiment [4]; 39.5 ms in experiment [5]; 190 ms in [6]; 217 ms in experiment [8]. Moreover, the Time was found to be 177 ms in experiment [11]; 35 ms in experiment [12]; 202 ms in [13]; 220 ms in experiment [14]; 161 ms in experiment [15]; 39.5 ms in experiment [17]. The Time is given as 111.6 ms in [18], 36 ms in experiment [19], 153 ms in experiment [20] and 93.7 ms in experiment [23].
